pEC50: −log10 of the molar value.
Tests used:
[1] = molecular target: T1, Adenosine receptor A1 (Rattus norvegicus, UniProt P25099); test: Displacement of [3H]DPCPX from rat brain cortical membrane A1AR assessed as GTP shift
T1 sequence (P25099 whole entry): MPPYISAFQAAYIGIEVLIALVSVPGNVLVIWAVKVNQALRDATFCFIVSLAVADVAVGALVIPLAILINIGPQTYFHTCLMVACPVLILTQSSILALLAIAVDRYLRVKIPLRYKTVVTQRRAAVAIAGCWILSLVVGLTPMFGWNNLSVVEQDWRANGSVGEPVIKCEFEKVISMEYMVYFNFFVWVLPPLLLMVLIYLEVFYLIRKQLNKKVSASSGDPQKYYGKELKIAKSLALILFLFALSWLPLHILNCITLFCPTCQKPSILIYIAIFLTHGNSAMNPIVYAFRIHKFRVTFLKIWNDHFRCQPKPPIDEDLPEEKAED

[2] = molecular target: T2, Adenosine receptor A3 (Rattus norvegicus, UniProt P28647); test: Antagonist activity at rat A3AR expressed in CHO cells assessed as reduction in NECA-induced inhibition of forskolin-stimulated cAMP accumulation at 10 uM incubated for 2 hrs by fluorescence based assay
T2 sequence (P28647 whole entry): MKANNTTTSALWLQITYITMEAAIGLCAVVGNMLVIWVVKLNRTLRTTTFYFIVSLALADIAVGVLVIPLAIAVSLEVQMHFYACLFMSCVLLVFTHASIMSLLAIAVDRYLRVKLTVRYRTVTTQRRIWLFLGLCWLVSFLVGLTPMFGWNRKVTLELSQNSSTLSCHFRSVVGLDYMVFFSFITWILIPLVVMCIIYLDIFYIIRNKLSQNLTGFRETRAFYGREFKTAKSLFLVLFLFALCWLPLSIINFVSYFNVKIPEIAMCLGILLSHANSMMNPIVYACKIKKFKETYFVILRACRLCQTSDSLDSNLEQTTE
Outline: (§1)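 CHO cells stably expressing rat A3 AR, seeded at 150,000-200,000 cells/well. Cells washed, then held 2 h at 37 °C in HBSS with 20 mM HEPES (pH 7.3) and 2 U/ml adenosine deaminase. Forskolin (10 μM) plus NECA concentration series added at 36.5 °C, with or without test compound. Stopped by hot lysis solution (90 °C, 4 mM Na2EDTA, Triton X-100). Data normalized to forskolin (100%) and buffer (0%). KB calculated, n=3.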

[3] = molecular target: T2, Adenosine receptor A3; test: Antagonist activity at rat A3AR expressed in CHO cells assessed as reduction in NECA-induced inhibition of forskolin-stimulated cAMP accumulation at 3 uM incubated for 2 hrs by fluorescence based assay; outline: as §1
[4] = molecular target: T2, Adenosine receptor A3; test: Antagonist activity at rat A3AR expressed in CHO cells assessed as reduction in NECA-induced inhibition of forskolin-stimulated cAMP accumulation incubated for 2 hrs by fluorescence based assay; outline: as §1

In the case of `COc1ccc(C(=O)Nc2nc(-c3ccccc3)c(C(=O)c3ccc(C)cc3)s2)cc1`, the GTP shift [1] was 1.

Work on `Cc1ccc(C(=O)c2sc(NC(=O)c3ccco3)nc2-c2ccccc2)cc1` yielded a GTP shift [1] of 1.3.

In the case of `O=C(Nc1nc(-c2ccccc2)c(-c2nc3ccccc3c(=O)n2-c2ccc(Cl)cc2)s1)c1ccco1`, the pEC50 [2] was 5.76, the pEC50 [3] was 7.24 and the pEC50 [4] was 8.28.

For `O=C(Nc1nc(-c2ccccc2)c(C(=O)c2ccc(F)cc2F)s1)c1ccccc1`, the GTP shift [1] was 0.9.

In the case of `O=C(Nc1nc(-c2ccccc2)c(C(=O)c2ccc(Cl)cc2)s1)c1ccccc1`, the GTP shift [1] was 1.
